Experiments:
Tenebrio molitor [1] = assay: Growth inhibition of last instar larvae of Tenebrio molitor assessed as successful pupation at 120 ug/larvae, applied topically measured every 24 hrs for 30 days; format: functional; design: scale not given: the % may be the effect or the level left
In short: (§1)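 Last-instar T. molitor larvae (113–160 mg, from a stock culture kept on wheat bran) were dosed once, topically on the ventral abdominal segments by microsyringe, with 2 µL acetone solution (120 µg compound per larva). Solvent-only controls were included. Larvae were unfed. Pupation and pupal-stage length were scored every 24 h to day 30. n = 60, mean (SE). Pupation was analysed by χ² test and pupal duration by Dunnett test.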

Tenebrio molitor [2] = assay: Growth inhibition of last instar larvae of Tenebrio molitor assessed as duration of pupal stage at 120 ug/larvae, applied topically measured every 24 hrs for 30 days; format: functional; in short: as §1

Structure (SMILES)	Activity (Tenebrio molitor [1])	Activity (Tenebrio molitor [2])
CC(C)CCc1cc(CCC(=O)O)ccc1O	50%	10.2 days
CC(C)=CCc1cc(/C=C/C(=O)O)ccc1O [DRUPANIN]	63%	13 days
CC(=O)c1ccc2c(c1)C(=O)CC(C)(C)O2	87%	12.1 days
O=C(O)/C=C/c1ccc(O)cc1 [COUMARIC ACID]	87%	10 days
C=C(CO)[C@@H]1Cc2cc(C(C)=O)c(O)cc2O1	73%	11.6 days
C=C(C)c1cc2cc(C(C)=O)c(O)cc2o1 [EUPARIN]	83%	10.5 days
C=C(COC(C)=O)[C@@H]1Cc2cc(C(C)=O)c(O)cc2O1	73.3%	11.2 days
C=C(CO)[C@@H]1Cc2cc(C(C)=O)ccc2O1 [BITALIN A]	75%	8.6 days
CC(=O)c1cc2c(cc1O)OC(C)(C)C=C2 [DEMETHYLENCECALIN]	66.6%	11.5 days
C=C(COC(=O)/C=C/c1ccc(O)cc1)[C@@H]1Cc2cc(C(C)=O)ccc2O1	26%	10.5 days
C=C(COC(C)=O)[C@@H]1Cc2cc(C(C)=O)ccc2O1	75%	9.8 days
CC(=O)c1ccc(O)c(C(=O)C=C(C)C)c1	75%	11.4 days
COC(=O)/C=C/c1ccc2c(c1)CCC(C)(C)O2	87%	7 days
O=C(O)/C=C/c1ccccc1 [CINNAMIC ACID]	92%	8.7 days

From ChEMBL document CHEMBL1150958, “Growth-inhibitory activities of benzofuran and chromene derivatives toward Tenebrio molitor” (1998)
